Compound activity (PubChem)
This is a sample that favours compounds with a hit; in the whole collection about 2.3% have one here.
TRPC4 agonist – opens the mouse TRPC4 cation channel | HEK293 TRPC4beta/mu-opioid, Fluo4 calcium fluorescence; active compounds read high | B-score at 10 µM | actives 0.49% (n = 310,000) | Q9QUQ5;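 active = B-score above 5 SD of library B-scores, and initial fluorescence ratio not above library mean plus 5 SD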;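 note: positive B-score marks a calcium rise read as TRPC4 activation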
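system = HEK293 cells stably co-expressing mouse TRPC4beta and mu-opioid receptor | schedule = Fluo4 dye loading 45 min at room temperature, 110 s recording | measure = B-scored integrated calcium fluorescence ratio | signal = Fluo4 calcium-sensitive dye fluorescence, kinetic, 1 Hz baseline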
TRPC4 potent – allosteric potentiators of mouse TRPC4 channel | actives 0.42% (n = 310,000) | HEK293 TRPC4beta/mu-opioid, DAMGO EC20, Fluo-4 Ca2+ flux; active compounds read high | B-score at 10 µM | Q9QUQ5;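 active = B-score of calcium response area above 5 SD of library B-scores, with initial fluorescence ratio within 5 SD of library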
TRPC4 inh – inhibitors of mouse TRPC4 channel | Q9QUQ5 | HEK293 TRPC4beta/mu-opioid, DAMGO-evoked Fluo4 calcium flux; active compounds read low | B-score at 10 µM | actives 0.39% (n = 300,000) | AID 2247;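 active = B-score over 3 SD under the library average, no early fluorescence shift, positive overall ratio signal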
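System: stable TRPC4beta/mu-opioid receptor HEK293 cells; Dosing: single-point compound dosing; Measured by: Fluo4 Ca2+ flux fluorescence; Read-out basis: per-well B score of integrated baseline-normalized Fluo4 ratio.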
TRPC6 activator – mouse TRPC6 channel activation | HEK293-TRPC6 membrane potential dye fluorescence; active compounds read high | B-score at 10 µM | actives 0.13% (n = 310,000);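 active = B-score of the integrated fluorescence ratio above library mean plus 3 SD, and starting fluorescence ratio within library mean plus 5 SD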;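 note: higher score means more depolarization so channel activation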
TRPC6 inh – inhibitors of mouse TRPC6 channel; HEK293-TRPC6, membrane potential dye, ACh-evoked depolarization; active compounds read low; actives 1.1% (n = 310,000); B-score at 10 µM;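 active = B-score under library mean minus 3 SD, initial fluorescence not abnormally high, positive integrated signal ratio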;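 note: B-score derived from integrated fluorescence ratio over the kinetic read; more negative B-score means stronger inhibition of depolarization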
HEK293 MPD ctr – counter-screen for TRPC6 modulators: effect in parental HEK293 cells; shares compounds with TRPC6 inh; membrane potential dye fluorescence; membrane potential signal change, % at 10 µM; actives 51% (n = 2,400); AID 488924;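 active = membrane potential signal moves up or down beyond 5 SD from buffer-only wells, on both duplicate plates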
HEK293 MPD ctr 2 – second counter-screen for TRPC6 modulators: effect in parental HEK293 cells. shares compounds with TRPC6 inh. membrane potential dye fluorescence; after compound, maximal acetylcholine stimulation. inhibition, % at 10 µM. actives 14% (n = 2,400). AID 488926;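 active = membrane potential signal drops by more than 5 SD from the mean control signal, in both duplicate plates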
TRPC4/MOR mod – mouse TRPC4 off-target activity of TRPC6 modulators. shares compounds with TRPC6 inh. HEK293 TRPC4/mu-opioid, membrane potential fluorescence. percent change from control (negative = decrease, positive = increase), % at 10 µM. actives 69% (n = 2,400). AID 488927;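 active = membrane potential signal moved up or down beyond 5 SD of buffer control wells, in both duplicate plates, actives on both sides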
TRPC4/MOR inh 2 – mouse TRPC4 off-target activity of TRPC6 modulators, second screen. shares compounds with TRPC6 inh. HEK293 TRPC4/mu-opioid, membrane potential dye fluorescence; stimulated with maximal-effect DAMGO. inhibition, % at 10 µM. actives 55% (n = 2,400);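 active = drop in membrane potential signal beyond 5 SD of the control wells in both duplicate plates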;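 note: TRPC4 counter screen for TRPC6 hits run under conditions tuned for TRPC6 not TRPC4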
TRPC6 inh conf – mouse TRPC6 inhibitor confirmation; shares compounds with TRPC6 inh; HEK293-TRPC6, membrane potential dye, ACh-evoked depolarization; inhibition, % at 10 µM; actives 43% (n = 3,300); AID 488960;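 active = fluorescence ratio falls more than 5 SD below the full-stimulation control mean, in both duplicate runs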;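 note: integrated fluorescence ratio of peak minus minimum over baseline after agonist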
TRPC6 act conf – mouse TRPC6 activator confirmation; AID 488961; actives 11% (n = 2,800); activation, % at 10 µM; shares compounds with TRPC6 inh; HEK293-TRPC6 membrane potential dye fluorescence, FDSS;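 active = ratio signal rise beyond 5 SD above unstimulated control wells' mean, seen in both duplicate runs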
Each line names hits and unclear results; the compound was inactive in the other large screens (follow-up assays come after a bar, where shown).

N=c1c(C(=O)NCc2ccco2)cc2c(=O)n3ccccc3nc2n1CC1CCCO1 (stereo not drawn)	none
CNC(=O)C(C)N1c2cccc3cccc(c23)S1(=O)=O (stereo not drawn)	none
COc1ccc(-c2cn3cc([N+](=O)[O-])ccc3n2)cc1OC	TRPC6 inh -5 | HEK293 MPD ctr -111% | HEK293 MPD ctr 2 inactive | TRPC4/MOR mod -22% | TRPC4/MOR inh 2 30% | TRPC6 inh conf inactive | TRPC6 act conf inactive
Cc1nn(-c2ccc([N+](=O)[O-])cc2)c2c1C(c1ccc(OC(F)F)cc1)N1C(=N2)C(=O)Nc2ccccc21 (stereo not drawn)	none
CC(C)n1c(SCC(N)=O)nc2c1c(=O)n(C)c(=O)n2C	none
Cc1ccc(CSc2nnc(-c3cccs3)n2C)cc1	none
Cc1ccc(S(=O)(=O)N2CCCCC2)cc1C(=O)N(CCc1ccccc1)Cc1ccccc1	none
CC1CCN(c2nc(N3CCCCC3)nc(N3CCCCC3)n2)CC1	none
Cc1ccc(CN(C(=O)c2cc(=O)c3cc(C)cc(C)c3o2)C2CCS(=O)(=O)C2)cc1 (stereo not drawn)	none
O=C(NCc1ccccc1)C1=C[C@@H](c2ccc(Br)cc2)C[C@@H](OCc2ccc(CO)cc2)O1	none
N#C/C(C(N)=O)=c1/ccc2c(c1)N1C3=C(CCCC3)CC3CCCCC31N=2 (stereo not drawn)	TRPC6 inh -12 | HEK293 MPD ctr -262% | HEK293 MPD ctr 2 82% | TRPC4/MOR mod -52% | TRPC4/MOR inh 2 94% | TRPC6 inh conf 80% | TRPC6 act conf inactive
O=C(c1ccc(OC2CCN(Cc3ccccc3C(F)(F)F)CC2)cc1)N1CCCCC1	none
CCOC(=O)N1CCN(c2ccc(S(=O)(=O)N(Cc3ccccc3)Cc3ccccc3)cn2)CC1	TRPC6 inh -5.3 | HEK293 MPD ctr inactive | HEK293 MPD ctr 2 inactive | TRPC4/MOR mod 12% | TRPC4/MOR inh 2 inactive | TRPC6 inh conf inactive | TRPC6 act conf inactive
Cc1cc(C)c(C)c(S(=O)(=O)N[C@@H](C)C(=O)OCc2cc(=O)n3cc(Br)ccc3n2)c1C	none
CCN1CCCC1CNC(=O)c1cc(OC)c(OC)c(OC)c1 (stereo not drawn)	none
COc1ccccc1/C=C1\SC(=S)N(CCC(=O)N2CCN(C)CC2)C1=O	TRPC6 inh -5.3 | HEK293 MPD ctr inactive | HEK293 MPD ctr 2 inactive | TRPC4/MOR mod inactive | TRPC4/MOR inh 2 44% | TRPC6 inh conf inactive | TRPC6 act conf inactive
